In ChEMBL document CHEMBL1152791, “New poly(ADP-ribose) polymerase-1 inhibitors with antioxidant activity based on 4-carboxamidobenzimidazole-2-ylpyrroline and -tetrahydropyridine nitroxides and their precursors” (J Med Chem, 2009):
pIC50: −log10 of the molar value. Activity calls are given as the source filed them. The calls are words filed in the database; no cut-off is given here.

Experiments:
[1] = system: WRL68; experiment: Inhibition of H2O2-induced cell death in human WRL68 cells after 3 hrs by MTT assay; type: functional, cell-based; details: WRL68, 3 h
Method in brief: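 WRL-68 cells (ATCC) were grown in DMEM with 10% fetal calf serum at 37 °C and 5% CO2, seeded at 2.5 × 10⁴ cells/well and left overnight. They were then exposed to 0.3 mM H2O2 alone or with 0.02–10 µM compound for 3 h, then 0.5% MTT for 3 h. Formazan was dissolved in acidic isopropanol and read at 550 nm. Runs used ≥6 parallels and were repeated 3 times. IC50 is the concentration (µM) halving H2O2-induced death.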

[2] = molecular target: Poly [ADP-ribose] polymerase 1 (Rattus norvegicus, UniProt P27008); experiment: (§1) Inhibition of rat liver PARP1 by scintillation counting
Sequence of Poly [ADP-ribose] polymerase 1 (P27008 whole entry): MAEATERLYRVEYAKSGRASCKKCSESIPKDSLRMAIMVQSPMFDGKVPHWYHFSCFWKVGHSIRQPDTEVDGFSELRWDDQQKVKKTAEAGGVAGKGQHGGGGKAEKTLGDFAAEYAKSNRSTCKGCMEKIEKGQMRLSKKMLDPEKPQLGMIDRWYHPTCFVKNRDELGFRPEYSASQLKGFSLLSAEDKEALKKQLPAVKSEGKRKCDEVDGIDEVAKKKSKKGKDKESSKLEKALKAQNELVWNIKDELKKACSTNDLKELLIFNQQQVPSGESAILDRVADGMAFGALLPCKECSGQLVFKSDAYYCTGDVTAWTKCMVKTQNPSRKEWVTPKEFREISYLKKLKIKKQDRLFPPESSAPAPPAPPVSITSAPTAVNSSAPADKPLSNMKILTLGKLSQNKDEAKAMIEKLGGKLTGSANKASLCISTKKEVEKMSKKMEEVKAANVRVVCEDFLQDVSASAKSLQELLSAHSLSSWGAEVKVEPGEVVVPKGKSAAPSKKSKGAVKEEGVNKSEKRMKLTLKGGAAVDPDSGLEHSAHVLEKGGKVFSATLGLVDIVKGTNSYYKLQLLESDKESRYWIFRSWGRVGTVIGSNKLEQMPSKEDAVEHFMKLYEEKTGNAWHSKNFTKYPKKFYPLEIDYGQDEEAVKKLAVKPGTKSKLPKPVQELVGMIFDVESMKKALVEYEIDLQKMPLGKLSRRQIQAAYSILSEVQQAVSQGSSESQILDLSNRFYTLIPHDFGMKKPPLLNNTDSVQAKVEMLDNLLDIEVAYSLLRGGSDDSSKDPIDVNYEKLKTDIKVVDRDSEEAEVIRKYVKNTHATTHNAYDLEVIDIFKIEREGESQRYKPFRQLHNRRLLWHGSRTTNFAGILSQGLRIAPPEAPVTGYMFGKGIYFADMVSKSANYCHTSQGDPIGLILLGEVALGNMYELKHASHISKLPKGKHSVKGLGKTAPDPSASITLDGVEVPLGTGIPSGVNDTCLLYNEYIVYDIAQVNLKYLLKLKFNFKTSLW

[3] = Antioxidant activity assessed as hydroxyl radical scavenging activity by fenton reaction; type: functional
Method in brief: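 Fenton-type hydroxyl radical generation in 2.5 mL of 20 mM potassium phosphate pH 6.8 with 0.1 mM benzoic acid, 0.1 mM H2O2 and 20 µM Fe2+-EDTA. Hydroxybenzoic acid formation followed by fluorescence (ex 305 nm, em 407 nm). IC50 is the concentration (µM) halving the rate of benzoic acid hydroxylation.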

[4] = molecular target: Poly [ADP-ribose] polymerase 1 (Rattus norvegicus) (UniProt P27008); experiment: as §1
Sequence of Poly [ADP-ribose] polymerase 1 (Rattus norvegicus) (P27008 whole entry): as above

[5] = Toxicity in ip dosed C57BL/6 mouse assessed as mortality measured every 24 hrs for 14 days; type: organism-based; details: in vivo
Method in brief: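 C57BL/6 mice, groups of eight, given a single intraperitoneal injection of […]. Animals were watched for respiratory, digestive and neurological changes. Deaths were counted every 24 h for 14 days. Animals were kept under standard conditions with tap water and chow ad libitum.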

[6] = system: Rattus norvegicus; experiment: Metabolic stability in Wistar rat assessed as 2-(1-oxyl-2,2,6,6-tetramethyl-1,2,3,6-tetrahydropyridin-4-yl)-1H-benzimidazol-4-carboxylic acid amide radical level in urine at 8 mg/kg, ip after 4 hrs by EPR spectroscopy; type: ADME, organism-based; design: dose 8 mg/kg, route intraperitoneal; details: in vivo
Method in brief: (§2)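 Male Wistar rats (290–350 g, n = 3/group) were housed singly in metabolic cages and given a single ip dose of the HCl salt dissolved in 1.0 mL 0.9% NaCl. Urine was collected before dosing and from injection to 4 h. Untreated urine was measured by X-band EPR in 50 µL glass capillaries to give the radical concentration.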

[7] = system: Rattus norvegicus; experiment: Metabolic stability in Wistar rat assessed as 2-(1-oxyl-2,2,6,6-tetramethyl-1,2,3,6-tetrahydropyridin-4-yl)-1H-benzimidazol-4-carboxylic acid amide radical level in urine at 8 mg/kg, ip after 4 hrs by EPR spectroscopy in presence of PbO2; type: ADME, organism-based; design: dose 8 mg/kg, route intraperitoneal; details: in vivo
Method in brief: (§3)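 Male Wistar rats (290–350 g, n = 3/group) were housed singly in metabolic cages and given a single ip dose of the HCl salt in 1.0 mL 0.9% NaCl. For urine collected from 0 to 4 h, 50 mg PbO2 was added per 1 mL, vortexed 1 min and left 10 min. This oxidizes hydroxylamine to nitroxide. A 50 µL portion of supernatant was then measured by X-band EPR.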

[8] = system: Rattus norvegicus; experiment: Metabolic stability in Wistar rat assessed as nitroxide metabolite level in urine at 8 mg/kg, ip after 4 hrs by EPR spectroscopy in presence of PbO2; type: ADME, organism-based; design: dose 8 mg/kg, route intraperitoneal; details: in vivo; method in brief: as §3
[9] = system: Rattus norvegicus; experiment: Metabolic stability in Wistar rat assessed as nitroxide metabolite level in urine at 8 mg/kg, ip after 4 hrs by EPR spectroscopy; type: ADME, organism-based; design: dose 8 mg/kg, route intraperitoneal; details: in vivo; method in brief: as §2

Compound	pIC50 [3]	pIC50 [1]	pIC50 [2]	further results
CC1(C)C=C(c2nc3cc(C(N)=O)ccc3[nH]2)CC(C)(C)N1	4.35	–	–	Activity [4]: inactive
CC1(C)NC(C)(C)c2cc(-c3nc4c(C(N)=O)cccc4[nH]3)ncc21	3.82	7.10	6.33	–
CC(C)NC(=O)c1cccc2[nH]c(C3=CC(C)(C)NC3(C)C)nc12	5.64	4.25	5.00	–
CC1(C)C=C(c2ccc(-c3nc4c(C(N)=O)cccc4[nH]3)cc2)C(C)(C)N1O	5.14	7.48	7.11	–
CC1(C)C=C(c2nc3c(C(N)=O)cccc3[nH]2)C(C)(C)N1	5.68	6.21	–	LD50 at 336 h [5]: 620 mg/kg
CC1(C)C=C(COc2ccc(-c3nc4c(C(N)=O)cccc4[nH]3)cc2)C(C)(C)N1O	4.88	5.79	6.25	–
COC(=O)[C@@H]1[C@@H](c2nc3c(C(N)=O)cccc3[nH]2)C(C)(C)N(O)C1(C)C	6.05	4.95	–	–
COC(=O)[C@@H]1[C@@H](c2nc3c(C(N)=O)cccc3[nH]2)C(C)(C)NC1(C)C	5.51	6.48	6.67	–
CC1(C)C(c2cccc(C(F)(F)F)c2)=C(c2nc3c(C(N)=O)cccc3[nH]2)C(C)(C)N1O	4.95	4.22	6.83	–
CC1(C)c2cc(-c3nc4c(C(N)=O)cccc4[nH]3)sc2C(C)(C)N1O	4.57	4.40	5.47	–
CC1(C)NC(C)(C)c2cc(-c3nc4c(C(N)=O)cccc4[nH]3)ccc21	3.85	6.72	6.35	–
CC1(C)C(c2nc3c(C(N)=O)cccc3[nH]2)=C(c2cccc3c2oc2ccccc23)C(C)(C)N1O	5.28	4.57	5.74	–
COc1cc(-c2nc3c(C(N)=O)cccc3[nH]2)ccc1OCC1=CC(C)(C)N(O)C1(C)C	4.85	4.99	6.33	–
CC1(C)NC(C)(C)C(c2cccc3c2oc2ccccc23)=C1c1nc2c(C(N)=O)cccc2[nH]1	5.28	6.49	5.74	–
CC1(C)C(c2ccccc2)=C(c2nc3c(C(N)=O)cccc3[nH]2)C(C)(C)N1O	5.90	6.62	5.82	–
CC1(C)C=C(c2nc3c(C(N)=O)cccc3[nH]2)CC(C)(C)N1	5.80	7.01	–	LD50 at 336 h [5]: 740 mg/kg
CC1(C)C=C(c2nc3c(C(N)=O)cccc3[nH]2)CC(C)(C)N1O.Cl	–	–	–	Activity [8]: 116 nM; Activity [9]: 87 nM
CC1(C)C(Br)=C(c2nc3c(C(N)=O)cccc3[nH]2)C(C)(C)N1O	5.55	5.09	6.70	–
CC1(C)NC(C)(C)c2sc(-c3nc4c(C(N)=O)cccc4[nH]3)cc21	4.98	5.16	–	–

The next lines start with results.

pIC50 [3]	Compound	pIC50 [1]	pIC50 [2]	further results
3.46	CC1(C)C=C(CSc2nc3c(C(N)=O)cccc3[nH]2)CC(C)(C)N1	5.25	5.40	–
3.70	CC1(C)C=C(CSc2nc3c(C(N)=O)cccc3[nH]2)C(C)(C)N1O	4.68	5.22	–
5.42	COc1cc(-c2nc3c(C(N)=O)cccc3[nH]2)ccc1OCC1=CC(C)(C)NC1(C)C	7.00	–	–
3.95	CON1C(C)(C)C=C(c2nc3c(C(N)=O)cccc3[nH]2)C1(C)C	8.03	–	–
4.14	CN1C(C)(C)C=C(c2nc3c(C(N)=O)cccc3[nH]2)C1(C)C	7.02	–	–
5.68	CC(C)NC(=O)c1cccc2[nH]c(C3=CC(C)(C)N(O)C3(C)C)nc12	5.48	5.00	–
5.02	CC1(C)C=C(c2nc3c(C(N)=O)cccc3[nH]2)CC(C)(C)N1O	4.81	7.59	Activity [6]: 0.7 nM; Activity [7]: 1.7 nM
4.87	CC1(C)NC(C)(C)C(c2nc3c(C(N)=O)cccc3[nH]2)=C1c1cccc(C(F)(F)F)c1	4.49	–	–
6.42	CC1(C)NC(C)(C)C(c2nc3c(C(N)=O)cccc3[nH]2)=C1c1ccccc1	5.40	–	–
3.70	CC1(C)C=C(CSc2nc3c(C(N)=O)cccc3[nH]2)C(C)(C)N1	5.50	5.52	–
4.09	CC(=O)N1C(C)(C)C=C(c2nc3c(C(N)=O)cccc3[nH]2)C1(C)C	5.50	–	–
5.74	CC1(C)C=C(Cn2cnc3c(C(N)=O)cccc32)C(C)(C)N1O	5.70	5.00	–
5.37	CC1(C)C=C(COc2ccc(-c3nc4c(C(N)=O)cccc4[nH]3)cc2)C(C)(C)N1	5.79	–	–
5.35	CC1(C)C=C(c2ccc(-c3nc4c(C(N)=O)cccc4[nH]3)cc2)C(C)(C)N1	6.47	–	–
5.47	CC1(C)NC(C)(C)C(c2nc3c(C(N)=O)cccc3[nH]2)=C1Br	5.45	–	–
3.74	CC1(C)C=C(CSc2nc3c(C(N)=O)cccc3[nH]2)CC(C)(C)N1O	4.90	5.30	–
3.77	CC1(C)C=C(c2nc3cc(C(N)=O)ccc3[nH]2)CC(C)(C)N1O	4.55	–	Activity [4]: inactive
5.26	CC1(C)C=C(c2nc3ccccc3[nH]2)CC(C)(C)N1	–	–	Activity [4]: inactive
